What was measured:
[1] = type: in vivo; conditions: human, plasma, oral, 25 mg
Method in brief: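 Nine patients took oral 25 mg daily with food from day 1, adding intramuscular 250 mg fulvestrant from day 8 every 28 ± 5 days. Plasma was sampled over 24 h after the day-7 dose and again after about 120 ± 7 days of combination. Samples went into prechilled heparinised tubes on ice, spun at 1000–1200g for 10–15 min at 4°C and held at about −70°C. LC-MS/MS, LLOQ 0.1 ng/mL. Noncompartmental analysis: Cmax by inspection, AUC by linear trapezoid, t1/2 = 0.693/λz.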

[2] = system: serum IGFBP-3 (IGF-binding protein 3); assay: Serum IGFBP-3 levels; type: in vivo, human; conditions: Day 7 (exemestane alone); mean ± SD; n 22
Method in brief: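 Serum was taken at baseline, after 1 week of single-agent oral exemestane 25 mg daily (day 7), and at day 120 (±7). About 5 mL venous blood went into serum separator tubes, clotted for at least 30 min and was centrifuged at 3000 rpm for 10 min. Serum was frozen at −70°C until assay. Day differences were tested by repeated-measures ANOVA.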

[3] = system: serum IGF-1 (insulin-like growth factor 1); assay: Serum IGF-1 levels; type: in vivo, human; conditions: Day 7 (exemestane alone); mean ± SD; n 23

AUC(0-t) [1]: 61.7 ± 17.1 ng·h/mL
Cmax [1]: 20.1 ± 7.7 ng/mL
half-life [1]: 476 ± 79.2 min
SMILES: C=C1C[C@@H]2[C@H](CC[C@]3(C)C(=O)CC[C@@H]23)[C@@]2(C)C=CC(=O)C=C12 [Exemestane]
IGFBP-3 serum level [2]: 5273 ± 1372 ng/mL
IGF-1 serum level [3]: 141 ± 55.1 ng/mL

— paper PMC5003403 (Clinical breast cancer, 2012)
